Screening data: PubChem BioAssay, Johns Hopkins Ion Channel Center
Kir21 block = Kir2.1 (mouse) channel inhibition; P35561; HEK293-Kir2.1, FluxOR thallium flux fluorescence; stronger effect = lower value; B-score at 10 µM; 310,000 compounds, 0.85% hits;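 active = fluorescence ratio B-score at or below minus 3 SD of library scores, with starting-brightness B-score within 2 SD, cut at about -4.2 in these data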;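 note: channel flux triggered by added potassium and thallium sulfate stimulus; B-score of peak minus minimum fluorescence over baseline after thallium stimulus; more negative B-score means stronger Kir2.1 block with less thallium influx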
Target sequence (P35561 whole entry, looked up): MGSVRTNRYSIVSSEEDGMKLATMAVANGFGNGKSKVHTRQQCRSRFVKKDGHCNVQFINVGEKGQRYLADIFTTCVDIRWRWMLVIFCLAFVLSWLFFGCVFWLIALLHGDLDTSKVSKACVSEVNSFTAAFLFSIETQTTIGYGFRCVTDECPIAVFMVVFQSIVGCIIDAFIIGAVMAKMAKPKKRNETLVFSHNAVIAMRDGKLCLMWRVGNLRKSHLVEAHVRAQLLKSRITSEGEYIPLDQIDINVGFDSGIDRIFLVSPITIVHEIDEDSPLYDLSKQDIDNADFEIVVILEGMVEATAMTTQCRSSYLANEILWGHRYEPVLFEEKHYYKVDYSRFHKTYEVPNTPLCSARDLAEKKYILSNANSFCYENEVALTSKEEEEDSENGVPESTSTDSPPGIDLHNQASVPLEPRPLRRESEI
KCNQ1 inh = human KCNQ1 channel inhibition. CHO-K1 KCNQ1, FluxOR thallium flux fluorescence; stronger effect = higher value. B-score at 10 µM. 310,000 compounds, 1.3% hits;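 active = compounds whose thallium flux B-score, printed positive for inhibition, exceeds three library SD while starting fluorescence stays within three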;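 note: channel opened by potassium depolarization with thallium stimulus after 20 min compound exposure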
KCNK9 block = inhibitors of human KCNK9 two-pore domain potassium channel; Q9NPC2; HEK293 KCNK9, FluxOR thallium flux fluorescence; stronger effect = lower value; B-score at 10 µM; 310,000 compounds, 1.2% hits;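 active = ratio B-score over 3 SD below the library mean, with starting fluorescence within 5 SD of its mean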;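 note: negative B-score means less thallium flux so channel inhibition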
KCNQ1 act = potentiates or activates the human KCNQ1 potassium channel. P51787. CHO-K1 KCNQ1, thallium flux FluxOR fluorescence; stronger effect = higher value. B-score at 10 µM. 310,000 compounds, 0.35% hits. AID 2648;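 active = fluorescence ratio B-score, a plate-corrected score, at least three library SD, with initial intensity B-score within 5 SD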
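System: CHO-K1 cells stably expressing KCNQ1 / Medium: assay buffer for compound exposure, DMSO matched across wells / Reagent: thallium- and potassium-containing depolarizing buffer / Compound: one concentration, matched DMSO / Incubation: 20 min compound pretreatment at room temperature / Measured by: kinetic FluxOR fluorescence, 10 s baseline plus 110 s post-stimulus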
KCNK3 inh = human KCNK3 channel inhibition, primary screen. CHO-KCNK3 thallium flux, FluxOR fluorescence; stronger effect = lower value. B-score at 10 µM. 340,000 compounds, 0.84% hits. AID 602410;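 active = B-score under library mean minus 4 SD, starting fluorescence ratio at most library mean plus 5 SD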;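 note: more negative B-score means stronger inhibition of thallium flux through KCNK3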
hERG protect = compounds protecting human hERG from proarrhythmic drug block; Q12809; CHO-hERG, FluxOR thallium flux, dofetilide IC70 present; activation (rescue from dofetilide block), less the hit threshold, % at 10 µM; 310,000 compounds, 0.51% hits; AID 1511;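 active = activation above the mean of controls blocked by dofetilide plus 5 SD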;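 note: thallium influx through hERG after potassium depolarization seen as dye fluorescence rise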
A number is an active result; i = inactive; nt = not tested or not shown. Hits are enriched below; roughly 3.8% of the tested compounds scored in any of these assays.

SMILES | Kir21 block | KCNQ1 inh | KCNK9 block | KCNQ1 act | KCNK3 inh | hERG protect
COc1ccc2[nH]c3c(c2c1)CCN1C(=O)C(CC(=O)NCCc2ccccn2)C[C@H](C(=O)N2CCCCC2)[C@@]31C (some centres not stated) | nt | nt | nt | nt | i | nt
CC(C)Cc1nc2ccccc2n1CCc1ccccc1 | -6.5 | i | i | i | i | i
CCOc1ccccc1OCCOc1ccccc1OC(C)C | -4.93 | i | i | i | i | i
CN(C)c1ccc(C(c2ccc(N(C)C)cc2)c2ccc([N+](=O)[O-])cc2)cc1 | i | i | -7.8 | i | i | i
C=CCNC(=S)NNc1nc2c(c(=O)[nH]1)C1(CCCCC1)Cc1ccccc1-2 | i | 8 | i | i | i | i
O=C(Nc1nc(-c2ccccc2)c(-c2ccccc2)o1)c1ccc(F)cc1 | i | i | i | 56 | i | 5.6
CCCOC(=O)c1ccc(NC(=O)c2ccccc2OC)cc1 | i | i | -7.54 | i | i | i
CCOC(=O)SC1=N/C(=C\c2ccc(N(C)C)cc2)C(=O)S1 | i | i | i | 8 | i | i
CCOc1cc(CNCCO)cc(Br)c1OCc1ccc(Cl)cc1Cl | -13 | i | -7.8 | i | i | i
O=C(Nc1ccc(C(=O)N2CCCCC2)cc1)Nc1cccc(Cl)c1 | i | i | i | i | i | i
COc1ccc(C2(O)C(=O)Nc3ccc(C)cc32)cc1OC (configuration not stated) | i | i | i | i | i | i
O=C(N/N=C/c1sc(N2CCOCC2)nc1-c1ccccc1)c1ccccc1O | i | 9 | i | i | i | i
O=C(N1CCN(c2ccccn2)CC1)N1c2ccccc2Sc2ccccc21 | i | i | -7.64 | i | i | i
Cn1ncc(Cl)c1C(=O)N1CCN(c2ccccc2)CC1 | i | i | i | i | i | i
COc1cc(NC(=O)CCC(=O)c2cccs2)cc(OC)c1 | i | i | i | i | i | i
CCN(CC)CCNC(=O)CCc1c(C)nc2c(c(C)nn2-c2ccc(C)cc2)c1C | -4.5 | i | i | i | i | i
CCCN(CCC)C(=S)NC1CC2C=CC1C2 (configuration not stated) | -4.7 | i | i | i | i | i
O=C1C(Cl)=C(N2CCCCC2)C(=O)C(Cl)=C1c1cnc(N2CCCCC2)s1 | i | 7 | i | i | i | i
O=C(O)CCN1CC2([N+](=O)[O-])C=CC(=O)C([N+](=O)[O-])(C1)C2CC(=O)c1ccccc1 (configuration not stated) | i | i | i | i | i | i
O=[N+]([O-])c1cccc(/C=C/C=N/Nc2nc(N3CCCCC3)nc(N3CCCCC3)n2)c1 | i | 6 | i | i | i | i
OC(CNCC1CCCO1)Cn1c2ccc(Cl)cc2c2cc(Cl)ccc21 (configuration not stated) | -5.4 | i | i | i | i | i
C[C@H](CO)N1C[C@H](C)[C@@H](CN(C)S(=O)(=O)c2ccc(Cl)cc2)Oc2ccc(NS(=O)(=O)c3ccccc3)cc2CC1=O | nt | nt | nt | nt | i | nt
CC(C)Cc1ccc(S(=O)(=O)NCC2CCCO2)cc1 (configuration not stated) | i | i | i | i | i | i
Cc1cccn2c(/C=N/OCc3ccc(F)cc3)c(-c3ccc(Cl)cc3)nc12 | i | i | -7.8 | i | i | i
O=C(O)CCC(=O)Nc1cccc(-c2csc(-c3ccccc3)n2)c1 | i | i | i | i | i | i
SMILES | Kir21 block | KCNQ1 inh | KCNK9 block | KCNQ1 act | KCNK3 inh | hERG protect
O=C(CN(CC1CCCO1)C(=O)CNS(=O)(=O)c1ccccc1)NCc1ccco1 (configuration not stated) | i | i | i | i | i | 7.2
COCCCNCCCOc1ccc(Cl)cc1C(C)(C)C | -5.09 | i | i | i | i | i
Cc1ccc(NC(=O)c2cccc(S(=O)(=O)N(C)c3ccccc3)c2)cc1S(=O)(=O)N1CCOCC1 | i | i | i | i | i | i
Cc1ccc(NC(=S)NNC(=O)c2ccccc2O)c(C)c1 | i | 10 | i | i | i | i
N#CC1=C(N)NC(SCC(=O)Nc2ccc(Br)cc2)=C(C#N)C12CCCCC2 | i | 9 | i | i | i | i
Nc1c(S(=O)(=O)c2ccccc2)c2nc3ccccc3nc2n1Cc1ccco1 | i | i | i | i | i | i
C=CCn1c(O)c(N=NC(=S)Nc2ccc(OC)cc2)c2ccccc21 | -5.3 | i | i | 17 | i | i
O=C(NC(=S)Nc1ccccc1Cl)c1csnn1 | i | i | i | i | i | 60
CCCc1cc2c(-c3ccccc3)cc(=O)oc2cc1OCc1ccc(C(=O)O)o1 | i | i | i | 9 | i | i
Cn1nc(C(F)(F)F)c(/C=N/OC(=O)c2ccccc2)c1SCc1ccccc1Cl | i | i | -7.9 | i | i | i
COc1ccc(CN(C)CC2CCCN(CCc3ccccc3C)C2)cc1O (configuration not stated) | -8.83 | i | i | i | i | i
COc1ccc(S(=O)(=O)N2CCCCCC2)cc1NC(=O)c1ccccc1 | i | i | i | i | i | i
CNC(=S)NNC(=O)c1cccn(Cc2ccc(Cl)cc2Cl)c1=O | i | 7 | i | i | nt | i
NNC(=O)c1cnn(-c2ccccc2)c1-n1cccc1 | i | i | i | i | i | i
CCc1ccc2nc(NC(=O)C3CCN(c4ncnc5sc(C)c(C)c45)CC3)sc2c1 | nt | nt | nt | nt | i | nt
Cc1c(CNCCC2=CCCCC2)c(C(=O)O)c(C)n1Cc1ccccc1 | i | i | i | i | i | 6.6
O=C(CS(=O)(=O)c1ccccc1)Nc1ccc(Cl)cn1 | i | i | i | i | i | i
Cc1cc(C)c2nc(-c3ccccn3)cc(C(=O)n3cccn3)c2c1 | i | i | i | i | i | i
CC(NC(=O)c1cccc(S(=O)(=O)N2CCCCCC2)c1)c1ccccc1 (configuration not stated) | nt | nt | nt | nt | i | nt
CCn1c(=O)c(-[n+]2ccccc2)c(O)c2ccccc21 | i | i | i | i | i | 8.3
CCCCC(=O)Nc1c(C)cc(C)cc1Cl | i | i | i | i | i | i
COc1ccc(-c2c[n+]3c(n2-c2ccccc2)CCCCC3)cc1 | i | i | i | i | i | i
CCOC(=O)N1CCN(C(=O)COC(=O)c2cc(Cl)c(O)c(Cl)c2)CC1 | i | i | i | i | i | 8.1
CC(O)(c1ccc(Cl)cc1)C(c1ccccc1)c1ccccn1 (configuration not stated) | nt | nt | nt | nt | i | nt
CCOC(=O)C1(CC2CC2)CCN(Cc2cn[nH]c2-c2ccccc2)CC1 | i | i | i | i | i | i
CN(C)C(=O)c1ccccc1Sc1ccc(Cl)cc1Cl | i | i | i | i | i | i
COc1ccccc1C(=O)Nc1ccnn1C1CCN(Cc2cnn(C)c2C)CC1 | i | i | i | i | i | i
CC(C)(C)c1ccc(OCCCNCc2ccccc2)cc1 | i | i | i | i | i | i
O=C(Nc1ccccn1)c1ccc(Cl)c(S(=O)(=O)N2CCCC2)c1 | i | i | i | i | i | i
COc1ccc(NC(=O)COc2cccc3c2OC(C)(C)C3)cc1OC | nt | nt | nt | nt | i | nt
